Measured values: ChEMBL document CHEMBL1124947, “Cationic antiprotozoal drugs. Trypanocidal activity of 2-(4'-formylphenyl)imidazo[1,2-a]pyridinium guanylhydrazones and related derivatives of quaternary heteroaromatic compounds” (J Med Chem, 1990)

What was measured:
Type in all cases: functional
Mus musculus [1] = experiment: Trypanocidal Activity at I.C.E. value 0.30 when administered perorally.
Mus musculus [2] = experiment: Trypanocidal Activity at I.C.E. value 0.85 when administered subcutaneously.
Outline: (§1)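 Mice, in groups of five per dose, were given a standard inoculum of blood-stage T. rhodesiense that is lethal to all untreated controls, then dosed subcutaneously. Usually 11 dose levels were used (2^n × 0.42 mg/kg).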

Mus musculus [3] = experiment: Trypanocidal Activity at I.C.E. value 0.38 when administered subcutaneously.
Outline: (§2)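 Blood-stage T. rhodesiense infection came from a standard inoculum lethal to all untreated mice. Drug was given by subcutaneous injection to groups of five mice. Survival beyond 30 days counted as cure. […] Sub-curative doses scored 0, and data were normalized at each dose.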

[4] = tested on: Trypanosoma brucei rhodesiense; experiment: In Vitro measurement of inhibition of Leucine uptake in cell culture of Trypanosoma rhodesiense.; details: read-out: ID50 (the source's name)
Outline: (§3)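 Trypanosomes harvested from infected rats, cultured 3 h with several concentrations of drug, usually 0.1–100 µg/mL. Radiolabeled L-leucine uptake measured. ID50 is the concentration in µg/mL giving 50% inhibition of incorporation.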

[5] = tested on: Trypanosoma brucei rhodesiense; experiment: In Vitro measurement of inhibition of Thymidine uptake in cell culture of Trypanosoma rhodesiense.; details: read-out: ID50 (the source's name)
Mus musculus [6] = experiment: Trypanocidal Activity at I.C.E. value 0.55 when administered perorally.
Mus musculus [7] = experiment: Trypanocidal Activity at I.C.E. value 0.87 when administered subcutaneously.; outline: as §1
[8] = tested on: Trypanosoma brucei rhodesiense; experiment: In Vitro measurement of inhibition of thymidine uptake in cell culture of Trypanosoma rhodesiense; details: read-out: ID50 (the source's name)
Outline: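 Parasites harvested from infected rats and incubated 3 h across a drug concentration series, usually 0.1–100 µg/mL. Incorporation of radiolabeled thymidine measured. ID50 is the concentration (µg/mL) producing 50% inhibition.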

[9] = tested on: Trypanosoma brucei rhodesiense; experiment: In Vitro measurement of inhibition of leucine uptake in cell culture of Trypanosoma rhodesiense; details: read-out: ID50 (the source's name); outline: as §3
Mus musculus [10] = experiment: Trypanocidal Activity at I.C.E. value 0.70 when administered perorally.
Mus musculus [11] = experiment: Trypanocidal Activity at I.C.E. value 0.54 when administered subcutaneously.; outline: as §2
Mus musculus [12] = experiment: Trypanocidal Activity at I.C.E. value 0.24 when administered perorally.
Mus musculus [13] = experiment: Trypanocidal Activity at I.C.E. value 0.75 when administered subcutaneously.; outline: as §1
Mus musculus [14] = experiment: Trypanocidal Activity at I.C.E. value 0.64 when administered subcutaneously.; outline: as §1
Mus musculus [15] = experiment: Trypanocidal Activity at I.C.E. value 0.19 when administered perorally.
Mus musculus [16] = experiment: Trypanocidal Activity at I.C.E. value >0.3 when administered perorally.
Mus musculus [17] = experiment: Trypanocidal Activity at I.C.E. value 0.34 when administered subcutaneously.; outline: as §2

## Cc1ccc(S(=O)(=O)O)cc1.Cc1ccc(S(=O)(=O)[O-])cc1.Cc1cccc2n1cc(/C=C/c1ccc(/C=N/NC(=N)N)cc1)[n+]2C
Mus musculus [1]
  CD50: 53 mg/kg
Mus musculus [2]
  CD50: 0.4 mg/kg

## Br.CSC(=N)N/N=C/c1ccc(-c2cn3cc(C)ccc3[n+]2C)cc1.[Br-]
Mus musculus [3]
  CD50: 26 mg/kg
[4]
  IC50: > 10 µg/mL
[5]
  IC50: 4 µg/mL

## COc1ccc2n(c1)cc(-c1ccc(/C=N/NC(=N)N)cc1)[n+]2C.Cc1ccc(S(=O)(=O)O)cc1.Cc1ccc(S(=O)(=O)[O-])cc1
Mus musculus [6]
  CD50: 6.6 mg/kg
Mus musculus [7]
  CD50: 0.4 mg/kg
[8]
  IC50: 5.9 µg/mL
[9]
  IC50: 4.3 µg/mL

## Br.C[n+]1c(-c2ccc(/C=N/NC(=N)N3CCCC3)cc2)cn2ccsc21.[Br-]
Mus musculus [10]
  CD50: 3.3 mg/kg
Mus musculus [11]
  CD50: 0.1 mg/kg

## Br.Cc1cccc2n1cc(COc1ccc(/C=N/NC(=N)N3CCCC3)cc1)[n+]2C.[Br-]
Mus musculus [12]
  CD50: 53 mg/kg
Mus musculus [13]
  CD50: 0.4 mg/kg

## Br.C[n+]1c(COc2ccc(/C=N/NC3=NCCCN3)cc2)cn2cc(C(F)(F)F)ccc21.[Br-]
Mus musculus [14]
  CD50: 1.6 mg/kg
Mus musculus [15]
  CD50: 106 mg/kg
[8]
  IC50: 0.4 µg/mL
[9]
  IC50: 0.5 µg/mL

## Br.CC/N=C(\NCC)N/N=C/C=C/c1ccc(-c2cn3ccccc3[n+]2C)cc1.[Br-]
Mus musculus [16]
  CD50: 53 mg/kg
Mus musculus [17]
  CD50: 13 mg/kg
